Source: publication PMC11561146 (Communications Biology, 2024)
Entries after “also recorded” stand apart in the source; their conditions may differ.

Columns and labels:
TrK13-WT [1] = target: T1, TrK13-WT (Plasmodium falciparum, UniProt Q8IDQ2); assay type: binding; settings: TrK13-WT 10 µM, 10-fold molar excess of competitor
T1 sequence (Q8IDQ2 189-726): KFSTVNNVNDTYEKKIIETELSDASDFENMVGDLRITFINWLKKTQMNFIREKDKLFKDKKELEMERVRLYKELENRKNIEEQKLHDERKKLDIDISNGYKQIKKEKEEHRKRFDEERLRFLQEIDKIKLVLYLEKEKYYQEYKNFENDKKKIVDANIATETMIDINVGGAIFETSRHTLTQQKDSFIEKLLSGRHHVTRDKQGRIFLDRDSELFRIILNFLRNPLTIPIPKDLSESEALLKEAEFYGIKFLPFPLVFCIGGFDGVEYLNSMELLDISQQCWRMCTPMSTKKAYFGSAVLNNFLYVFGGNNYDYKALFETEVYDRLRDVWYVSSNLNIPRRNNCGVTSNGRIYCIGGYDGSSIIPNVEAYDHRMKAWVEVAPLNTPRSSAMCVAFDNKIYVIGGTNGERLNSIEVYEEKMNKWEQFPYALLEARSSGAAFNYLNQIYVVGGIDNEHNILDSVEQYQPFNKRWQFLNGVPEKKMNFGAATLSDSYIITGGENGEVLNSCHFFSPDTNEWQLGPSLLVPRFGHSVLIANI
Outline: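 TrK13-WT (10 µM) was preincubated for 1 h at RT with 100 µM reduced heme or a heme analog. Hemin-agarose beads (50% v/v suspension) were then added for 1 h at RT, rotating, in MOPS pH 7.4. Beads were washed five times with MOPS. Bound protein was eluted in Laemmli buffer and resolved by SDS-PAGE with Coomassie staining. Band pixel intensity was expressed relative to the no-competitor band, set as 100%.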

[2] = tested on: recombinant TrK13-WT protein; test: UV-visible spectrophotometry of TrK13-WT with metal salts; assay type: binding, Plasmodium falciparum; settings: TrK13-WT 5 μM, metal salt 500 μM (100-times molar excess)
heme-bound TrK13-WT = test: Detection of AAS by UV-visible spectrophotometry; assay type: biochemical, Plasmodium falciparum; settings: for increase in the intensity of the 380 nm peak vs heme-bound protein without ART: 200 µM ART or DOA, 30 min, after G-25 desalting
TrK13-WT [3] = target: T1, TrK13-WT; test: UV-visible spectrophotometry of heme binding
TrK13-WT [4] = target: T1, TrK13-WT; test: Tryptophan fluorescence quenching by heme; assay type: binding
TrK13-R539T = target: T2, TrK13-R539T (Plasmodium falciparum, UniProt Q8IDQ2, R539T); test: Tryptophan fluorescence quenching by heme; assay type: binding
T2 sequence (Q8IDQ2 189-726 R539T): T1 sequence (Q8IDQ2 189-726)

TrK13-C580Y = target: T3, TrK13-C580Y (Plasmodium falciparum, UniProt Q8IDQ2, C580Y); test: Tryptophan fluorescence quenching by heme; assay type: binding
T3 sequence (Q8IDQ2 189-726 C580Y): T1 sequence (Q8IDQ2 189-726)

TrK13-A578S = target: T4, TrK13-A578S (Plasmodium falciparum, UniProt Q8IDQ2, A578S); test: Tryptophan fluorescence quenching by heme; assay type: binding
T4 sequence (Q8IDQ2 189-726 A578S): T1 sequence (Q8IDQ2 189-726)

[5] = Detection of ART activated species; assay type: biochemical; settings: heme: ART or derivative 1:1.20, 30 min, reducing conditions
Outline: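 Heme under reducing conditions was reacted with test compound for 30 min, with no protein. Mixtures were run on a C4 column at 1 mL/min using a 0.05% TFA water/acetonitrile gradient (A/B 63/37 to 52/48 over 15 min, then 15 min hold), with Soret detection at 410 nm. Free heme and AAS peaks were integrated, and AAS was given as a percentage of heme by AUC; mean ± SD, three independent experiments.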

heme bound to TrK13-WT = test: Detection of AAS by HPLC, protein-bound heme after G-25 desalting; assay type: biochemical, Plasmodium falciparum; settings: heme-TrK13 mixture desalted (G-25) before ART addition
Outline: (§1)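 Recombinant TrK13 protein (10 µM) was incubated with 60 µM reduced heme for 30 min at 37°C. Unbound heme was removed on a G-25 desalting column, then 72 µM test compound was added for another 30 min. Products were separated on a C4 column at 1 mL/min with 0.05% TFA water/acetonitrile (A/B 63/37 to 52/48 over 15 min, then 15 min hold). Detection was at 410 nm. AAS was expressed as a percentage of heme peak area (AUC); mean ± SD, three independent experiments.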

[6] = tested on: heme bound to TrK13-R539T; test: as above; assay type: biochemical, Plasmodium falciparum; settings: heme-TrK13 mixture desalted (G-25) before ART addition
Outline: as §1

heme-bound TrK13-A578S = test: Detection of AAS by UV-visible spectrophotometry; assay type: biochemical, Plasmodium falciparum; settings: 200 µM ART, 30 min
Outline: (§2)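 Purified recombinant protein (10 µM) is incubated for 1 h at room temperature with or without equimolar dithionite-reduced heme (or Zn-PPIX). It is then desalted on a G-25 spin column to remove unbound heme. The >5 kDa eluate is incubated with 200 µM ART or DOA for 30 min. Spectra are scanned at 250–700 nm for the Soret peak, with no-heme and no-ART controls.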

heme-TrK13-R539T complex = test: Detection of AAS by UV-visible spectrophotometry; assay type: biochemical, Plasmodium falciparum; settings: 200 µM ART, 30 min
Outline: as §2

heme-TrK13-C580Y complex = test: Detection of AAS by UV-visible spectrophotometry; assay type: biochemical, Plasmodium falciparum; settings: 200 µM ART, 30 min
Outline: as §2

heme-BSA complex = heme-BSA complex (Bos taurus, UniProt P02769); test: Detection of AAS by UV-visible spectrophotometry; assay type: biochemical; settings: ART, 30 min
Chain of heme-BSA complex (P02769 25-607, one chain of several): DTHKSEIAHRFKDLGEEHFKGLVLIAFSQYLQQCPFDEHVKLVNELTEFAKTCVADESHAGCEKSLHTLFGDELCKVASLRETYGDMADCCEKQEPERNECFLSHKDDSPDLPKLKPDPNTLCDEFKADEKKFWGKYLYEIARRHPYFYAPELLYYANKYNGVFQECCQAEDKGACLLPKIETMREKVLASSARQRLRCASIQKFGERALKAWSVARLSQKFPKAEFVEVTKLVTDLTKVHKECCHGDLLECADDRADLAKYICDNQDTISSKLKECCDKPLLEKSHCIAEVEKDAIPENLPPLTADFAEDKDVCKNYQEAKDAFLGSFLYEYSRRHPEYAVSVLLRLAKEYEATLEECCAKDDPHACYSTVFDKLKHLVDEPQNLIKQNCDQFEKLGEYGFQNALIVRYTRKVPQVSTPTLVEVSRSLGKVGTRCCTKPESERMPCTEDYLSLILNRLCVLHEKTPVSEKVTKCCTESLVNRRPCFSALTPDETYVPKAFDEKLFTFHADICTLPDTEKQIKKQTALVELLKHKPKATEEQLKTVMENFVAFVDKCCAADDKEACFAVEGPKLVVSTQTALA
Outline: as §2

heme-PfHRP2 complex = test: Detection of AAS by UV-visible spectrophotometry; assay type: biochemical, Plasmodium falciparum; settings: ART, 30 min
[7] = tested on: recombinant TrK13-WT protein; test: Ferene S colorimetric assay of iron binding; design: species or system Plasmodium falciparum; settings: TrK13-WT 5 μM, 30-times molar excess (150 μM) FAS, G-25 desalted
[8] = tested on: TrK13-QNG (E688Q-E691N-H697G); test: Ferene S colorimetric assay of iron binding; design: species or system Plasmodium falciparum; settings: Ferene S assay with FAS
[9] = protein 10 µM, heme 0–5 µM, excitation 295 nm
[10] = tryptophan fluorescence quenching

C=CC1=C(C)c2cc3[nH]c(cc4nc(cc5[nH]c(cc1n2)c(C)c5CCC(=O)O)C(CCC(=O)O)=C4C)c(C)c3C=C [PPIX, protoporphyrin IX]
inhibition of TrK13-WT binding to hemin-agarose beads (TrK13-WT [1]): ~ 50%

O=S(=O)([O-])[O-].O=S(=O)([O-])[O-].[Fe+3].[NH4+] [FES, ferric ammonium sulfate]
increase in the absorbance of TrK13-WT at 280 nm relative to TrK13-WT alone (no salts) [2]: 12.84 times

C=CC1=C(C)c2cc3[n-]c(cc4[n-]c(cc5nc(cc1n2)C(C)=C5C=C)c(C)c4CCC(=O)O)c(CCC(=O)O)c3C.[Zn+2] [Zn-PPIX]
inhibition of TrK13-WT binding to hemin-agarose beads (TrK13-WT [1]): ~ 65%
increase in absorbance at 380 nm on ART addition, Zn-PPIX instead of heme (heme-bound TrK13-WT; TrK13-WT with Zn-PPIX, then ART): no increase

C=CC1=C(C)c2cc3[nH]c(cc4nc(cc5[nH]c(cc1n2)c(C)c5C=C)C(C)=C4CCC(=O)O)c(CCC(=O)O)c3C.[Fe+3] [heme, ferrous protoporphyrin IX]
Kd (TrK13-WT [3]; read-out: Kd (double reciprocal plot of 1/ΔA versus 1/[heme]), TrK13-WT 10 µM titrated with heme 0-26 µM, G25 desalted): 36.22 ± 0.1 nM
Stern-Volmer quenching constant (KSV) (TrK13-WT [4]; [9]): 0.59 µM⁻¹
Association constant (Ka) (TrK13-WT [4]; [10]): 1.35E + 11 M^-1
Stern-Volmer quenching constant (KSV) (TrK13-R539T; [9]): 1.17 µM⁻¹
Association constant (Ka) (TrK13-R539T; [10]): 7.86E + 07 M^-1
Stern-Volmer quenching constant (KSV) (TrK13-C580Y; [9]): 1.75 µM⁻¹
Association constant (Ka) (TrK13-C580Y; [10]): 1.47E + 07 M^-1
Stern-Volmer quenching constant (KSV) (TrK13-A578S; [9]): 0.66 µM⁻¹
Association constant (Ka) (TrK13-A578S; [10]): 2.88E + 11 M^-1

C[C@H]1[C@@H](O)O[C@@H]2O[C@@]3(C)CC[C@H]4[C@H](C)CC[C@@H]1[C@@]24OO3 [DHA, dihydroartemisinin]
AAS peaks in the HPLC chromatogram at 410 nm [5]: additional peaks

C[C@@H]1CC[C@H]2[C@@H](C)C(=O)O[C@@H]3O[C@@]4(C)CC[C@@H]1[C@]32OO4 [ART, artemisinin]
changes in the spectral profile of TrK13-WT at 250–700 nm (direct interaction) (TrK13-WT [3]; TrK13-WT 10 µM with excess (200 µM) ART, no heme): no visible changes
AAS peaks in the HPLC chromatogram at 410 nm [5]: additional peaks
Percentage of AAS versus heme (area under the curve) (heme bound to TrK13-WT): ~ 50%
Percentage of AAS versus heme (area under the curve) [6]: ~ 30%
increase in the intensity of the 380 nm peak vs heme-bound protein without ART (heme-bound TrK13-WT): ~ 42%
increment in the 380 nm absorbance peak after addition of ART (heme-bound TrK13-WT; Fe^3+ hemin not pre-reduced to Fe^2+ heme): No increment
increase in peak intensity at 380 nm (heme-bound TrK13-A578S): ~ 176%
increase in peak intensity at 380 nm (heme-TrK13-R539T complex): barely detectable increase
increase in peak intensity at 380 nm (heme-TrK13-C580Y complex): barely detectable increase
AAS formation (peak absorbance at 380 nm) (heme-BSA complex): no AAS formation
AAS formation (peak absorbance at 380 nm) (heme-PfHRP2 complex): no AAS formation

C[C@@H]1CC[C@H]2[C@@H](C)C(=O)O[C@@H]3O[C@@]4(C)CC[C@@H]1[C@]32O4 [DOA, deoxyartemisinin]
increase in the intensity of the 380 nm peak vs heme-bound protein without ART (heme-bound TrK13-WT): no increase; also recorded: no hyperchromic shift

O=S(=O)([O-])[O-].O=S(=O)([O-])[O-].[Fe+2].[NH4+].[NH4+] [FAS, ferrous ammonium sulfate]
increase in the absorbance of TrK13-WT at 280 nm relative to TrK13-WT alone (no salts) [2]: 5.82 times
increase in the absorbance at 595 nm in the eluate vs FAS alone or TrK13-WT alone controls [7]: Approximately 10 fold
reduction in absorbance at 595 nm in TrK13-QNG compared to TrK13-WT [8]: ~ 33%
